# Activity calls are given as the source filed them. The calls are words filed in the database; no cut-off is given here.
# Tests used:
# [1] = Log P value by using Octanol / pH 7.4 buffer; format: physicochemical
# How it was run: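 Partition measured between octanol and pH 7.4 buffer.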
# [2] = target: Aldo-keto reductase family 1 member B1 (Bos taurus) (UniProt P16116); assay: Inhibition of aldose reductase activity in a partially purified bovine lens preparation at 10e-7 M
# How it was run: (§1)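 Partially purified bovine lens aldose reductase (ammonium sulfate fractionation). NADPH oxidation read at 340 nm, 37 °C, in 30 mM sodium phosphate pH 6.2, 0.2 M LiSO4, […], 1% DMSO. Enzyme was preincubated with inhibitor for 5 min, then the reaction was started with 5 mM DL-glyceraldehyde. Duplicates; IC50 from linear regression of log concentration vs percent inhibition.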
# [3] = target: Aldo-keto reductase family 1 member B1 (Bos taurus) (UniProt P16116); assay: Inhibition of aldose reductase activity in a partially purified bovine lens preparation at 4*10e-8 M; how it was run: as §1
# Rattus norvegicus [4] = assay: Percentage Inhibition of galactitol accumulation in the sciatic nerve of rats fed with the dose of 1.0 mg/kg/day; format: functional
# How it was run: (§2)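 Male Sprague-Dawley rats (70-90 g), six per group, fed 20% galactose chow with compound in the diet for 4 days; glucose-fed controls. After a 3-h fast, lens or sciatic nerve galactitol was measured as nmol/mg wet weight. Percent inhibition vs galactose-fed controls, mean ± SEM; ANOVA with Dunnett's test.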
# [5] = target: Aldo-keto reductase family 1 member B1 (Bos taurus, UniProt P16116); assay: In vitro inhibition of aldose reductase activity in a partially purified bovine lens preparation
# [6] = Half-life In vitro; format: ADME
# Rattus norvegicus [7] = assay: Percentage Inhibition of galactitol accumulation in the sciatic nerve of rats fed with the dose of 0.5 mg/kg/day; format: functional; how it was run: as §2
# [8] = Compound was evaluated In vitro for inhibition of aldose reductase activity by 50% in rat RBC
# How it was run: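 Rat (or dog) red blood cells from fasted male Sprague-Dawley rats (150-170 g, EDTA, aortic arch) or pooled beagle blood; 1 mL packed cells in 2 mL HBSS with 10 mM galactose plus inhibitor 1 to 5×10^-8 M, 3 h, 95% air/5% CO2, shaken. Erythrocyte galactitol measured; IC50 mean ± SD of three to six replicate experiments.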
# Rattus norvegicus [9] = species: Rattus norvegicus; assay: Dose at which the tissue level of polyol accumulation was reduced by 50% was evaluated for 12 days in sciatic nerve; format: functional; conditions: 288 h
# Rattus norvegicus [10] = species: Rattus norvegicus; assay: Dose at which the tissue level of polyol accumulation was reduced by 50% was evaluated for 14 days in RBC; format: functional; conditions: 336 h
# How it was run: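 Male Sprague-Dawley rats (200-250 g, 12 per group) made diabetic with streptozocin 60 mg/kg iv in cold 0.03 M citrate pH 4.5; plasma glucose kept between 300 and 550 mg/dl. Compound was suspended in 2% Tween 80/saline and gavaged daily for 14 days. On day 15, RBC, lens and sciatic nerve polyol was measured. ED50 by nonlinear regression of log dose.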
# Rattus norvegicus [11] = species: Rattus norvegicus; assay: Dose at which the tissue level of polyol accumulation was reduced by 50% was evaluated for 14 days in sciatic nerve; format: functional
# How it was run: (§3)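 Male Sprague-Dawley rats (70-90 g, six per group) fed chow with 20% galactose and compound in the diet for 4 or 14 days. After a 3-h fast, lens and sciatic nerve were removed and frozen, and galactitol was quantitated in nmol/mg wet weight. ED50 from nonlinear regression of log dose vs tissue polyol.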
# Rattus norvegicus [12] = species: Rattus norvegicus; assay: Dose at which the tissue level of polyol accumulation was reduced by 50% was evaluated for 4 days in lens; format: functional; conditions: Lens of camera-type eye, 96 h; how it was run: as §3
# Rattus norvegicus [13] = species: Rattus norvegicus; assay: Dose at which the tissue level of polyol accumulation was reduced by 50% was evaluated for 4 days in sciatic nerve; format: functional; conditions: 96 h; how it was run: as §3
# Rattus norvegicus [14] = species: Rattus norvegicus; assay: Dose at which the tissue level of polyol accumulation was reduced by 50% was evaluated for 12 days in lens; format: functional; conditions: Lens of camera-type eye, 288 h
# Rattus norvegicus [15] = assay: Percentage Inhibition of galactitol accumulation in the lens of rats fed with the dose of 0.6 mg/kg/day; NS=no significant; format: functional, organism-based; conditions: Lens of camera-type eye; how it was run: as §2
# Rattus norvegicus [16] = assay: Percentage Inhibition of galactitol accumulation in the sciatic nerve of rats fed with the dose of 0.6 mg/kg/day; format: functional; how it was run: as §2
# Rattus norvegicus [17] = species: Rattus norvegicus; assay: Percentage Inhibition of galactitol accumulation in the sciatic nerve of rats
# Rattus norvegicus [18] = assay: Percentage Inhibition of galactitol accumulation in the sciatic nerve of rats fed with the dose of 4.0 mg/kg/day; format: functional; conditions: read-out: Inhibition; how it was run: as §2
# Rattus norvegicus [19] = assay: Percentage Inhibition of galactitol accumulation in the lens of rats fed with the dose of 4.0 mg/kg/day; NS=Not significant; format: functional, organism-based; conditions: Lens of camera-type eye; how it was run: as §2
# [20] = Rattus norvegicus, Sciatic nerve, 336 h, read-out: ED50
compound,measurement,setting,value
CN1C(=O)c2ccc(Br)cc2C2(CC(=O)NC2=O)C1=O (configuration not stated),logD,[1],0.8
same,inhibition,[2],85%
same,inhibition,[3],43%
same,inhibition in vivo at 1 mg/kg/day,Rattus norvegicus [4],54%
O=C1CC2(C(=O)N1)C(=O)N(Cc1ccc(C(F)(F)F)cc1)C(=O)c1ccccc12 (configuration not stated),IC50,[5],0.025 µM
CCCCN1C(=O)c2ccccc2C2(CC(=O)NC2=O)C1=O (configuration not stated),inhibition,[2],17%
same,inhibition,[3],19%
CN1C(=O)c2cccc(Cl)c2C2(CC(=O)NC2=O)C1=O (configuration not stated),inhibition,[2],24%
same,inhibition,[3],11%
CCN1C(=O)c2ccccc2C2(CC(=O)NC2=O)C1=O (configuration not stated),inhibition,[2],27%
same,inhibition,[3],17%
O=C1C[C@@]2(C(=O)N1)C(=O)N(Cc1ccc(Br)cc1F)C(=O)c1ccccc12,half-life,[6],4 h
same,IC50,[5],0.0097 µM
same,inhibition in vivo at 0.5 mg/kg/day,Rattus norvegicus [7],83%
COc1ccc2c(C(=S)N(C)CC(=O)O)cccc2c1C(F)(F)F [TOLRESTAT],IC50,[8],0.0272 µM
same,ED50,Rattus norvegicus [9],4.5 mg/kg/day
same,ED50,Rattus norvegicus [10],1.9 mg/kg/day
same,ED50,Rattus norvegicus [11]; [20],3.8 mg/kg/day
same,ED50,Rattus norvegicus [12],128 mg/kg/day
same,ED50,Rattus norvegicus [13],6.4 mg/kg/day
same,ED50,Rattus norvegicus [14],28 mg/kg/day
O=C1CC2(C(=O)N1)C(=O)N(Cc1ccc(Br)cc1F)C(=O)c1cc(Cl)ccc12 (configuration not stated),logD,[1],3.51
same,IC50,[5],0.033 µM
same,inhibition,Rattus norvegicus [15],inactive
same,inhibition in vivo at 0.6 mg/kg/day,Rattus norvegicus [16],63%
O=C1C[C@@]2(C(=O)N1)C(=O)N(Cc1ccc(Br)cc1F)C(=O)c1ccc(F)cc12,half-life,[6],0.5 h
same,IC50,[5],0.009 µM
same,ED50,Rattus norvegicus [17],0.09 mg/kg
O=C1CC2(C(=O)N1)C(=O)N(Cc1ccc(Br)cc1F)C(=O)c1c(F)cccc12 (configuration not stated),IC50,[5],0.023 µM
same,inhibition in vivo at 0.5 mg/kg/day,Rattus norvegicus [7],51%
O=C1CC2(C(=O)N1)C(=O)N(Cc1ccc(Br)cc1F)C(=O)c1ccc(C(F)(F)F)cc12 (configuration not stated),IC50,[5],0.038 µM
COc1ccc2c(c1)C1(CC(=O)NC1=O)C(=O)N(C)C2=O (configuration not stated),inhibition,[2],63%
same,inhibition,[3],30%
COc1ccc2c(c1)C(=O)N(C)C(=O)C21CC(=O)NC1=O (configuration not stated),inhibition,[2],55%
same,inhibition,[3],41%
CON1C(=O)c2ccc(Cl)cc2C2(CC(=O)NC2=O)C1=O (configuration not stated),inhibition,[2],27%
same,inhibition,[3],11%
COc1cc2c(cc1Br)C1(CC(=O)NC1=O)C(=O)N(Cc1ccc(Br)cc1F)C2=O (configuration not stated),IC50,[5],0.028 µM
same,inhibition in vivo at 0.5 mg/kg/day,Rattus norvegicus [7],55%
O=C1C[C@]2(C(=O)N1)C(=O)N(Cc1ccc(Br)cc1F)C(=O)c1ccccc12,half-life,[6],4 h
same,IC50,[5],1 µM
COc1ccc(CN2C(=O)c3ccccc3C3(CC(=O)NC3=O)C2=O)cc1 (configuration not stated),IC50,[5],0.025 µM
O=C1CC2(C(=O)N1)C(=O)N(Cc1nc3ccccc3s1)C(=O)c1ccccc12 (configuration not stated),IC50,[5],0.015 µM
O=C1CC2(C(=O)N1)C(=O)N(Cc1ccc(Br)cc1F)C(=O)c1ccc(F)cc12 (configuration not stated),logD,[1],2.81
same,IC50,[5],0.014 µM
same,IC50,[8],0.0269 µM
same,ED50,Rattus norvegicus [10],0.25 mg/kg/day
same,ED50,Rattus norvegicus [11],0.1 mg/kg/day
same,ED50,Rattus norvegicus [11]; [20],0.09 mg/kg/day
same,ED50,Rattus norvegicus [12],19 mg/kg/day
same,ED50,Rattus norvegicus [13],0.3 mg/kg/day
same,inhibition in vivo at 4 mg/kg/day,Rattus norvegicus [18],95%
same,inhibition,Rattus norvegicus [19],inactive
same,inhibition in vivo at 0.5 mg/kg/day,Rattus norvegicus [7],83%
COc1ccc2c(c1F)C1(CC(=O)NC1=O)C(=O)N(Cc1ccc(Br)cc1F)C2=O (configuration not stated),IC50,[5],0.03 µM
same,inhibition in vivo at 0.5 mg/kg/day,Rattus norvegicus [7],43%
COc1cc2c(cc1Br)C(=O)N(C)C(=O)C21CC(=O)NC1=O (configuration not stated),inhibition,[2],17%
